The list is not random: actives were taken first. Their share in the collection is about 4.6%.
UCH37 DUB inh – inhibitors of human UCH37 deubiquitinase, primary screen, biochemical, Ub-AMC cleavage, fluorescence; AID 588478, 2011; 0.33% of 330,000 active; Ubiquitin carboxyl-terminal hydrolase isozyme L5 (Homo sapiens), Q9Y5K5; purified proteasome/UCH37; inhibition, % (no concentration beside the values);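 active = mean inhibition over replicate wells above about 20%, limit read from the data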
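Assay system: Proteasome-bound UCH37. Buffer or medium: pH 7.4 Tris-HCl (50 mM) with ovalbumin, ATP-MgCl2, DTT. Incubation: 30 min preincubation with enzyme, 25 min cleavage at room temperature. Measured by: fluorescence, ex 355 nm, em 460 nm. Read-out basis: percent inhibition. Control set: wells without proteasome as full block, compound-free enzyme plus substrate as uninhibited.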
Rtt109 Vps75 – inhibitors of C. albicans Rtt109/Vps75 HAT, primary screen, biochemical, ThioGlo CoA-SH fluorescence, plate reader. purified Rtt109/Vps75, 4 h. 0.16% of 330,000 active. inhibition, % at 34.9 µM. AID 540336, 2011;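 active = inhibition of at least 50% in every replicate; inconclusive = best replicate reaches 50% inhibition but some replicates fall short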
Target sequence (Q5AAJ8 whole entry, looked up): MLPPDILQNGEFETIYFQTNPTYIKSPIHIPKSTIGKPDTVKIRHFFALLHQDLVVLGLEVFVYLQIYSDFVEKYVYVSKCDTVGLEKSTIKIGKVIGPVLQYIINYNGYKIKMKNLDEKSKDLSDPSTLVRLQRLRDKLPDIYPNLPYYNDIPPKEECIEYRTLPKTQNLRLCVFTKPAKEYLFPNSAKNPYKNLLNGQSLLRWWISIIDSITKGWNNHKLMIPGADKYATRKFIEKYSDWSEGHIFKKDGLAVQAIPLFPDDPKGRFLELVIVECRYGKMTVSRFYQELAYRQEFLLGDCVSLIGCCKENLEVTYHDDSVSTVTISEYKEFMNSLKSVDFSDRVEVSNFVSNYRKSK
PfM18AAP inh – PfM18AAP inhibitors, malaria aminopeptidase, primary screen, biochemical, QFRET, recombinant enzyme. H-Glu-NHMec fluorogenic cleavage. 1.2% of 290,000 active. M18 aspartyl aminopeptidase (Plasmodium falciparum 3D7). inhibition, % at 7.35 µM;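 active = inhibition above the campaign mean inhibition over all tested compounds plus 3 SD, cut at about 28% in these data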
ALR H2O2 inh – inhibitors of human ALR sulfhydryl oxidase, primary screen, biochemical, H2O2 detection, HRP-luminol luminescence, single point | purified ALR, DTT oxidation | FAD-linked sulfhydryl oxidase ALR (Homo sapiens), P55789 | 3.8% of 290,000 active | inhibition, % (test concentration not listed) | AID 485317, 2010;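 active = mean replicate inhibition above about 79%, with every replicate also reaching it, limit read from the data; inconclusive = only one of the two criteria met; inactive = mean below limit and not every replicate reaching it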
Target sequence (P55789 whole entry, looked up): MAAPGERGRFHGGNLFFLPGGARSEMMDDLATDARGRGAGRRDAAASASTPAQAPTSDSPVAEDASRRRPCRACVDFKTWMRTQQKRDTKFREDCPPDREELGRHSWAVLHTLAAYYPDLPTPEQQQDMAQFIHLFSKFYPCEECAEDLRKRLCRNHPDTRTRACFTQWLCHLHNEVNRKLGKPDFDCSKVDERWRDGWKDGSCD
FAS-TE inh – FAS thioesterase domain inhibitors, primary screen, biochemical, fluorescence intensity, uHTS; AID 602261, 2012; inhibition, % at 15 µM; 0.67% of 360,000 active; recombinant FAS-TE, OMFH fluorogenic substrate, fluorescence endpoint;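 active = compounds whose normalised, plate-corrected inhibition of enzyme fluorescence in the single-dose primary screen is 50% or more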
HDAC3 inh – HDAC3 deacetylase inhibitors, primary screen, biochemical, fluorescence, cell-free homogeneous; recombinant HDAC3, fluorogenic peptide/trypsin coupled; inhibition, % at 8.3 µM; 0.15% of 320,000 active; in the data active = inhibition above about 26%, passing the limit was not always enough; inconclusive = no clear call, values can overlap the other calls
Hits are given with their value; . = inactive; ? = inconclusive; / = no result shown.

SMILES | UCH37 DUB inh | Rtt109 Vps75 | PfM18AAP inh | ALR H2O2 inh | FAS-TE inh | HDAC3 inh
COc1ccc(/C=C2\S/C(=N/S(=O)(=O)c3cccs3)NC2=O)cc1 | . | ? | . | 97 | . | .
CC(=O)Nc1cccc(NC(=O)CSc2ncc(-c3ccc(Cl)cc3)n2Cc2ccco2)c1 | . | . | . | 91.5 | . | .
O=S1(=O)CCC(=NNc2ccccc2)c2ccsc21 | . | / | / | / | / | /
CC(C)Oc1ccccc1C=NNC(=O)c1ccccc1Cl | . | / | / | / | / | /
COc1cc(C2N(c3ccccc3)CCN2c2ccccc2)ccc1OC(C)=O | . | . | . | 94 | . | .
O=C(COc1ccccc1[N+](=O)[O-])NN=C/C=C/c1ccco1 | . | / | / | / | / | /
Cn1c(=O)c2c(ncn2CCC(=O)NN=Cc2ccccc2)n(C)c1=O | . | / | / | / | / | /
Cc1cc(C)nc(NN2C(=O)/C(=C/c3ccc(O)cc3)SC2=S)n1 | . | . | 30 | 99 | . | .
O=C(COc1ccccc1)NN=Cc1ccc(O[C@@H]2O[C@H](CO)[C@@H](O)[C@H](O)[C@H]2O)cc1 | . | / | / | / | / | /
COc1ccc(-n2cc(-c3ccccc3)[nH]c2=S)c(OC)c1 | . | . | . | 90 | . | .
COc1ccc(S(=O)(=O)N(CCc2ccccc2)CC(=O)N2CCOCC2)cc1 | . | . | . | 98.9 | . | .
CC(=O)c1ccc(NC(=O)CC2Nc3cccc4cccc(c34)NC2=O)cc1 (centres undefined) | . | / | 29 | / | . | .
O=C(O)COc1ccccc1C=NNC(=O)CSc1nc2ccccc2n1Cc1ccccc1 | . | / | / | / | / | /
O=C(O)CSc1nnc(-c2ccc(Cl)cc2)n1-c1ccccc1 | / | . | . | 85.5 | . | .
Nc1ccc2nc(-c3cccnc3)[nH]c2c1 | . | . | . | 100 | . | .
COc1ccc(-c2csc(NC(=O)CSCC(=O)Nc3cc(C)on3)n2)cc1OC | . | . | / | 99 | . | .
CCN(CCCNC(=O)c1c(C)cc(=O)oc1C)c1ccccc1 | . | . | . | 99 | . | .
CC(=NNC(=O)CN(c1ccc(Oc2ccccc2)cc1)S(C)(=O)=O)C(C)(C)C | . | / | / | / | / | /
COc1ccc(CNC(=O)c2ccc3c(c2)N(C)CCS3)cc1 | . | . | . | 96 | . | /
Cc1c(CCC(=O)O)c(=O)oc2cc3occ(-c4ccc(Cl)cc4)c3cc12 | . | . | . | . | . | .
O=c1c(O[C@H]2O[C@@H](CO)[C@H](O)[C@@H](O)[C@@H]2O)c(-c2ccc(O)cc2)oc2cc(O)cc(O)c12 | . | . | / | 87.2 | . | .
CCCc1cc(-c2[nH]ncc2-c2ccc3c(c2)OCCCO3)c(O)cc1OC | / | / | . | / | / | /
CCN1/C(=C2/SC(=S)N(NC(C)=O)C2=O)Sc2ccc(OC)cc21 | . | . | . | . | . | .
Cc1ccc(C(=O)NN=C2CCCc3ccccc32)c(C)c1 | . | / | / | / | / | /
CCN(CC)c1nc(N)c2c(N)n(-c3ccccc3C)c(=S)c(C#N)c2c1C#N | 21 | . | . | . | . | .
SMILES | UCH37 DUB inh | Rtt109 Vps75 | PfM18AAP inh | ALR H2O2 inh | FAS-TE inh | HDAC3 inh
Cc1ccc(C=Nn2c(C)n[nH]c2=S)o1 | . | / | / | / | / | /
O=C(O)CCC(=O)Nc1sc2c(c1C(=O)Nc1cccc3ccccc13)CCCCC2 | . | . | 30 | . | . | .
Cc1ccc(NC(=S)NNC(=O)Cn2nc([N+](=O)[O-])cc2C)cc1 | . | . | . | 85 | . | .
CCCCC(=O)NNC(=S)NC(=O)c1cccc([N+](=O)[O-])c1 | . | . | . | 98.0 | . | .
Nc1nnc(SCC(=O)N2CCc3ccccc3C2)s1 | . | . | . | . | . | .
CC1CN(CC(=NO)C23CC4CC(CC(C4)C2)C3)CC(C)O1 (centres undefined) | . | / | / | / | / | /
Cc1ccc(NC(=O)CSc2nccn2Cc2ccccc2)cc1C | . | . | . | 98.3 | . | .
O=C(Cn1cc(C(F)(F)F)ccc1=O)NN=Cc1ccc(Cl)cc1 | . | / | / | / | / | /
CCOC(=O)CNC(=O)CSc1nc(-c2ccccc2)ns1 | . | . | 28.3 | . | . | .
O=C(CN1CCOCC1)NN=Cc1ccc(-c2ccc(Br)cc2)o1 | . | / | / | / | / | /
S=C(NCc1ccco1)NN=Cc1ccccc1Cl | . | / | / | / | / | /
CCOC(=O)N1CCN(c2cc(NCCC(=O)O)c3c4c(onc24)-c2ccccc2C3=O)CC1 | 27 | . | . | ? | . | .
Cc1ccc2c(Cl)cc(Cl)c(OCC(=O)NCc3ccco3)c2n1 | / | / | . | / | / | /
O=C(c1ccc(CS(=O)Cc2ccccc2Cl)o1)N1CCN(C2CCCCC2)CC1 (centres undefined) | . | . | . | 98 | . | .
CC1(C)CC(=O)C=C(NNC(=O)c2cccnc2)C1 | / | / | . | . | . | .
Cc1cc(=O)oc(C)c1C(=O)NCc1ccccc1 | . | . | . | . | . | .
CCC1(c2ccccc2)NC(=S)N(c2ccc(C)c(C)c2)N1 (centres undefined) | . | . | . | / | . | .
CN1C(=O)SC(Nc2cccc3ccccc23)C1=O (centres undefined) | . | . | . | 90.1 | . | .
COc1ccccc1N1CCN(S(=O)(=O)c2cc(C)sc2C)CC1 | . | . | . | / | . | .
CCCCn1c(/N=C/c2c[nH]c3ccccc23)nc2ccccc21 | / | . | . | . | . | 31
CCOc1ccccc1N1CCN(Cc2cc3c(cc2[N+](=O)[O-])OCO3)CC1 | . | . | . | . | . | .
CC1=CC(=Nc2c(C)n(C)n(-c3ccccc3)c2=O)C=C(C)C1=O | . | . | . | 99 | . | .
CN(C)CCCCNCCCNC(=O)C=NO | . | / | / | / | / | /
CCCCn1c(-c2cccnc2)n[nH]c1=S | . | . | 30 | . | . | .
O=C(NN=Cc1cccc(Br)c1)c1ccccc1-n1cccc1 | . | / | / | / | / | /
COc1cc(OC)cc(C(=O)Nc2ccc(S(=O)(=O)Nc3cc(C)nc(C)n3)cc2)c1 | . | / | . | 85 | / | .
S=c1[nH]nc(-c2ccc3ccccc3n2)n1-c1ccccc1 | . | . | . | . | . | .
Oc1ccc(/C=N/N2CCN(Cc3ccccc3)CC2)cc1 | / | . | . | 82 | . | .
O=C(CSCc1ccccc1)N1CCN(c2ccc(F)cc2)CC1 | . | . | . | 88 | . | .
O=C(NNC(=S)Nc1ccc(Br)cc1)c1ccccc1 | . | . | . | 97 | . | .
